The values below come from PubChem BioAssay.

Calls of active or inactive are those of the source.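 The calls were made as follows, unless noted: active = visually confirmed hit in the image check and inhibition above 20%; inconclusive = visually confirmed hit but inhibition not above 20%; inactive = no visual hit in the image check.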

A short description of test [1]: inhibitors of TNFa-induced NFkB p65 translocation, primary screen, imaging, HUVEC, MLSMR starter and 10KST1 sets (AID 438;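 active = inhibition above 20% together with a positive visual image hit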;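 also: compound added about 3h40 before a 20 min TNFalpha stimulation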;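 as to inhibition: signal is the nuclear over cytoplasmic p65 intensity ratio per well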). The following applies: HUVEC TNFa-induced p65 nuclear translocation; cell count: measured here: nuclei count (cytotoxicity indicator), at 2.08 µM; inhibition: at 2 µM, stronger effect = higher value, 0% TNFa-plus-vehicle, 100% no-TNFa wells.
Test [2] can be described thus: endothelial E-selectin expression blockers – imaging, HUVEC, immunofluorescence, MLSMR starter and 10KST1 sets, primary screen (AID 487).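 As to inhibition: signal is fraction of cell area covered by stained E-selectin grains.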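 As to nuclei count: 100% = median nuclei count of all wells on the same plate.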 The following applies: HUVEC TNFalpha-induced E-selectin immunofluorescence imaging, at 2 µM; inhibition: stronger effect = higher value; nuclei count: measured here: cell number, toxicity.
Test [3] is described as follows: Primary imaging screen for DUSP6 inhibitors that restore phospho-Erk in transfected HeLa cells, chemical complementation (AID 609;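 active = compounds giving at least 50% inhibition in the cell-based MKP-3 phosphatase rescue imaging test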;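 as to inhibition: phospho-Erk level distribution per well compared with pooled transfected vehicle control wells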). The following applies: HeLa MKP-3 transfected, phospho-Erk imaging KS statistic, at 10 µM, cells stimulated with TPA for 15 min.
Test [4] has as its target Dual specificity protein phosphatase 6 (Homo sapiens) (UniProt Q16828). Described as above. The note with it: HeLa MKP-3 transfected, phospho-Erk imaging KS statistic; at 10 µM; stronger effect = higher value; cells stimulated with TPA for 15 min.
The target of test [5] is Voltage-gated potassium channel subunit beta-2 (Rattus norvegicus) (UniProt P62483). Kind of test: inhibitors of rat Kvbeta2 reductase activity – biochemical, NADPH fluorescence, primary screen (AID 622;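 active = fluorescence slope higher than the sample average by over 3 SD, cut at about -0.22 in these data, passing the limit was not always enough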;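 also: slope of raw intensity against log time taken from 70 to 1610 s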). The following applies: recombinant KvBeta, 4-cyanobenzaldehyde reduction, at 10 µM, stronger effect = higher value.
Test [6] has the same target. Kind of test: enhancers of rat Kvbeta2 NADPH turnover – biochemical, NADPH fluorescence, primary screen (AID 623;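 active = NADPH fluorescence slope more negative than the mean of all samples by about 3 SD, 99.7% confidence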;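 also: fluorescence intensity change per second fitted from 20 to 320 s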). The note with it: Recombinant KvBeta, NADPH fluorescence decrease slope, 10 min; at 10 µM; stronger effect = lower value.
Test [7] deals with Muscarinic acetylcholine receptor M4 (Homo sapiens) (UniProt P08173). Kind of test: M4-linked GIRK flux change, two-sided – cell-based, HEK293 M4/GIRK, thallium flux, BTC-AM, M4 allosteric agonist project, primary screen (AID 625;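 active = fluorescence slope after compound addition differing from the mean of all tested samples at 99.7% confidence, mostly higher but some lower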;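 also: thallium influx through GIRK channels coupled to M4 in HEK293 cells with BTC-AM dye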). The following applies: at 10 µM, actives lie on both sides. In a few lines:
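Material – HEK293 cells with M4 receptor and GIRK channels · Buffer or medium – pH 7.3 thallium assay buffer · Doses – one dose, 10 µM final · Timing – cells overnight at 37 °C, BTC-AM loading 1 h, reads 2 min total · Measured by – kinetic fluorescence with BTC-AM dye · Controls – carbachol and DMSO controls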

The nature of test [8]: inhibitors of larval lipid processing in zebrafish, primary screen, whole organism, PED6 fluorescence, gall bladder and intestine (AID 686;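 active = a full or partial loss of lipid-probe fluorescence in the fish gall bladder, intestine or both, judged by eye; inactive = no fluorescence loss, or compound toxic to the fish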;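 also: larvae 5 to 7 days old with five fish per well; signal comes from phospholipase A2 cleavage of quenched PED6 carried via bile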). The note with it: Zebrafish larvae PED6 lipid processing, fluorescence scoring; screened at 20 µM (by protocol). In a few lines: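 system = live zebrafish larvae aged 5-7 days, whole organism | probe or stimulus = ingested quenched lipid PED6 at 100 nM | doses = 20 µM single dose | timing = overnight exposure | detection = fluorescence microscopy with visual scoring of gall bladder and intestine | read-out = visual per-well fluorescence inhibition score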

The nature of test [9]: loss of swimming-algae plug formation – whole organism, Chlamydomonas reinhardtii, WT vs cilia-less mutant, absorbance, 96-well, primary screen (AID 463189;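 active = inhibition at or above 50% relative to wild type and mutant plate controls; inactive = inhibition below 50%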;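 also: 0% = wild type cc124 cells in DMSO and 100% = ciliumless bld1 mutant cells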). The note with it: Chlamydomonas reinhardtii gravitaxis, OD600 absorbance, 2 days; at 10 µM; stronger effect = higher value.
Setting [10] is: measured here: cell density z-score.
The mark [11] stands for this setting: measured here: nuclear c-Myc green intensity z-score.
The mark [12] stands for this setting: measured here: nuclear pErk red intensity z-score, stronger effect = higher value.

Dual specificity protein phosphatase 6 (Homo sapiens), sequence (Q16828 whole entry, looked up): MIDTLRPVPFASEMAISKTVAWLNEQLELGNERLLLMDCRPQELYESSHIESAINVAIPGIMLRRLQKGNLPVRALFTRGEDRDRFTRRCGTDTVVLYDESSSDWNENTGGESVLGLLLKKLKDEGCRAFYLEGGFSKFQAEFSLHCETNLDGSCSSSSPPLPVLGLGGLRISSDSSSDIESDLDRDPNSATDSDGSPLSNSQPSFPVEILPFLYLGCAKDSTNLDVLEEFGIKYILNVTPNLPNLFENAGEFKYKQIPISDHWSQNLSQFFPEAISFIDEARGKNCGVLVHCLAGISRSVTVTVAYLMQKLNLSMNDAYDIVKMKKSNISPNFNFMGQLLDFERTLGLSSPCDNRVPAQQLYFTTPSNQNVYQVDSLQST
Voltage-gated potassium channel subunit beta-2 (Rattus norvegicus), sequence (P62483 whole entry, looked up): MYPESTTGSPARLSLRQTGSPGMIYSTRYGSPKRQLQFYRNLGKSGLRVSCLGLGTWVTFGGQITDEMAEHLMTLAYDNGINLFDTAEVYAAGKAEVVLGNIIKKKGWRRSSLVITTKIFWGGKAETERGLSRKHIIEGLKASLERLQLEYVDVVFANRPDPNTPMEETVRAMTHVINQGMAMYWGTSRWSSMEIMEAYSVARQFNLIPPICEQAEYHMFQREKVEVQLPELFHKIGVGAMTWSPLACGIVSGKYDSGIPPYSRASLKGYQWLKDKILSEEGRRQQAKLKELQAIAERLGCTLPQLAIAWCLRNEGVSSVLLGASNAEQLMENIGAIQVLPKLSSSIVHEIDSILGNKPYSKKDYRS
Muscarinic acetylcholine receptor M4 (Homo sapiens), sequence (P08173 whole entry, looked up): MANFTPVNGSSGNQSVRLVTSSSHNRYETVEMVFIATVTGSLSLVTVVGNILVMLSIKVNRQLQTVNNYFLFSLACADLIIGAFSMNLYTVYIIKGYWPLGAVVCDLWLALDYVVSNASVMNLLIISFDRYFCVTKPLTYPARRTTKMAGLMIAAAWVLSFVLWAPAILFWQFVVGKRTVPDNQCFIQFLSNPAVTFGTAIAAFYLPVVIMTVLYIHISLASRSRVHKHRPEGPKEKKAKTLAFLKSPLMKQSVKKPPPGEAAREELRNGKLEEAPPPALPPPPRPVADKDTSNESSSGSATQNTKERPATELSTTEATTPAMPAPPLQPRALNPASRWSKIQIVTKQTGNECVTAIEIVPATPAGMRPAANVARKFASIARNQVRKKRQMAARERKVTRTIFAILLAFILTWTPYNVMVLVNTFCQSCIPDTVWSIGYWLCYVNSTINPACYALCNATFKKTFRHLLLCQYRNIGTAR

The inhibition is the drop in the measured response relative to a control, in per cent. Turning to `CCC(NC(=O)NC1=NCCS1)(C(F)(F)F)C(F)(F)F`, in test [1], the cell count turned out to be 772. In addition, the inhibition in test [1] was 2.9% (inactive); in test [2], -60% (inactive); in test [4], 20.2% (inactive); in test [9] it was -2.29% (inactive). In test [2], this molecule displayed a nuclei count of 150%. For the same molecule, the results for the z-score in test [3] (setting [10]), in [3] (setting [11]) and in test [3] (setting [12]) were 0.622, -0.646 and 0.179, respectively. For the same molecule, the figures for the fluorescence slope in test [5] and in test [7] were -0.433 (inactive) and 0.00527 (inactive), respectively. Besides, the NADPH fluorescence slope in test [6] was -7.2e-05 (inactive). Moreover, in test [8], the outcome was inactive.

`Cc1cc(=O)oc(C)c1C(=O)NC12CC3CC(CC(C3)C1)C2`: the cell count in test [1] was 739. Further, the inhibition in test [1] is -12.2% (inactive); in test [2] it was -66.8% (inactive); in test [4], -6.48% (inactive); in test [9], 6.04% (inactive). In test [2], this molecule displayed a nuclei count of 166%. Moreover, the z-score is -0.0351 in test [3] (setting [10]), 0.102 in test [3] (setting [11]) and 0.73 in test [3] (setting [12]). Besides, the fluorescence slope is -0.455 (inactive) in test [5] and 0.00545 (inactive) in [7]. The NADPH fluorescence slope in test [6] was -5.7e-05 (inactive). Besides, the call in test [8] was inactive.

On to `O=C(O)c1ccnc(C(=O)O)c1`, for which the cell count in [1] amounted to 585. The inhibition was -4.6% (inactive) in [1], -82% (inactive) in [2], -4.59% (inactive) in test [4] and 24.1% (inactive) in [9]. In test [2], the nuclei count was found to be 145%. Besides, the z-score in test [3] (setting [10]) turned out to be 0.403; in test [3] (setting [11]), 0.277; in test [3] (setting [12]) it was 1. Also, the fluorescence slope in test [5] was -0.434 (inactive); in [7], 0.00626 (inactive). In addition, the NADPH fluorescence slope in test [6] is -0.000101 (inactive). Further, the call in test [8] was inactive.

`Oc1ccc2ccccc2c1C=NC12CN3CCN(CN(C3)C1)C2`: the cell count in [1] turned out to be 349. Besides, the inhibition in test [1] was -5.7% (inactive); in [2], -45.1% (inactive); in test [4], -2.59% (inactive); in [9], 1.64% (inactive). This molecule also displayed a nuclei count in [2] of 163%. Besides, the z-score in test [3] (setting [10]) is -0.271; in test [3] (setting [11]) it was 0.531; in test [3] (setting [12]) it was 0.781. For the same molecule, the fluorescence slope in test [5] is -0.436 (inactive); in test [7], 0.00489 (inactive). For the same molecule, the NADPH fluorescence slope in test [6] was -0.000124 (inactive). Besides, in test [8], the molecule was called inactive.

In the case of `CC(=O)c1ccc(C#CC(C)(C)O)s1`, the cell count in test [1] was 496. Further, the inhibition in test [1] was -2.5% (inactive); in test [2], -51.1% (inactive); in test [4] it was -3.97% (inactive); in test [9], -7.15% (inactive). The molecule also returned a nuclei count in [2] of 126%. In addition, the z-score in test [3] (setting [10]) was -0.749; in test [3] (setting [11]) it was 0.398; in test [3] (setting [12]), 0.00406. Moreover, the results for the fluorescence slope in [5] and in [7] were -0.386 (inactive) and 0.00521 (inactive), respectively. Further, the NADPH fluorescence slope in test [6] is -7.4e-05 (inactive). The call in [8] was inactive.

Regarding `CN1CCc2c(C#N)c(N3CCCCC3)nc(NCc3ccccc3)c2C1`, in [1], the cell count came to 577. In addition, the inhibition in [1] is -13.5% (inactive); in test [2], -93.5% (inactive); in test [4] it was -2.09% (inactive); in [9], 7.09% (inactive). In addition, in [2], the nuclei count worked out at 143%. Also, the z-score is 0.729 in [3] (setting [10]), -1.12 in [3] (setting [11]) and 0.497 in test [3] (setting [12]). Also, the fluorescence slope in test [5] was -0.422 (inactive); in [7], 0.00359 (inactive). For the same molecule, the NADPH fluorescence slope in [6] was -6.7e-05 (inactive). The result in [8] was inactive.

Take `C(=N\n1cnnc1)/c1cccc(Oc2ccccc2)c1`: the cell count in [1] was found to be 569. In addition, the inhibition is -5.8% (inactive) in [1], -140% (inactive) in test [2], -6.06% (inactive) in [4] and 78.1% (active) in test [9]. For the same molecule, the nuclei count in test [2] was 111%. Besides, the z-score was -0.768 in [3] (setting [10]), 1.37 in [3] (setting [11]) and 1.58 in [3] (setting [12]). Moreover, the fluorescence slope is -0.515 (inactive) in test [5] and 0.00705 (inactive) in [7]. The NADPH fluorescence slope in [6] was -5.4e-05 (inactive). Further, in [8], the call was inactive.

With `Cc1ccc(-n2ncc3c(NCc4ccc5c(c4)OCO5)ncnc32)c(C)c1`, in [1], the cell count is 543. The inhibition in test [1] was -12.5% (inactive); in test [2] it was -35.3% (inactive); in test [4], 11.4% (inactive); in test [9], 47.1% (inactive). In test [2], this molecule had a nuclei count of 135%. In addition, the z-score is -0.519 in test [3] (setting [10]), 1.64 in [3] (setting [11]) and -0.848 in test [3] (setting [12]). The fluorescence slope in [5] is -0.376 (inactive); in [7] it was 0.0052 (inactive). The NADPH fluorescence slope in [6] is 4.1e-06 (inactive). In addition, the molecule was classed as inactive in test [8].

With `CCOC(=O)c1[nH]c2ccc(C)cc2c1N=CN(CC)CC`, in test [1], the cell count is 681. The inhibition was -16.8% (inactive) in test [1], -97.9% (inactive) in [2], 3.97% (inactive) in test [4] and -5% (inactive) in test [9]. The nuclei count in [2] turned out to be 174%. Besides, the values for the z-score in test [3] (setting [10]), in test [3] (setting [11]) and in test [3] (setting [12]) were -1.2, 1.5 and 0.686, respectively. Besides, the fluorescence slope in [5] is -0.474 (inactive); in test [7], 0.00485 (inactive). The NADPH fluorescence slope in [6] is -7.5e-05 (inactive). Moreover, the molecule was called inactive in test [8].

On to `Cn1c(N2CCN(c3ccccn3)CC2)nc2c1c(=O)n(Cc1ccc(Cl)cc1)c(=O)n2C`, for which, in [1], the cell count was 678. The inhibition in [1] was 5.8% (inactive); in [2] it was -153% (inactive); in test [4], 27.8% (inactive); in test [9] it was 24.6% (inactive). In test [2], this molecule showed a nuclei count of 180%. For the same molecule, the z-score is -0.409 in [3] (setting [10]), -1.46 in test [3] (setting [11]) and -0.591 in [3] (setting [12]). In addition, the fluorescence slope was -0.498 (inactive) in [5] and 0.00592 (inactive) in [7]. Further, the NADPH fluorescence slope in test [6] is -2.6e-05 (inactive). For the same molecule, the call in test [8] was inactive.

On to `CN(C)c1ccc(NC(=O)c2sc(SCC(=O)Nc3nccs3)nc2N)cc1`, for which, in test [1], the cell count stood at 700. Moreover, the inhibition is -11.3% (inactive) in test [1], 0.8% (inactive) in [2], 1.98% (inactive) in [4] and -7.49% (inactive) in test [9]. Further, the nuclei count in [2] was determined as 179%. Moreover, the z-score in [3] (setting [10]) was -1.08; in test [3] (setting [11]), 1.63; in test [3] (setting [12]), 0.495. Moreover, the values for the fluorescence slope in [5] and in [7] were -0.491 (inactive) and 0.00686 (inactive), respectively. The NADPH fluorescence slope in [6] was -9e-05 (inactive). Besides, the molecule was classed as inactive in test [8].

On to `O=C(NCc1ccccn1)c1ccc(=O)oc1`, for which the cell count in test [1] is 758. In addition, the inhibition is 8.2% (inactive) in [1], -1.5% (inactive) in [2], -3.95% (inactive) in test [4] and 17.3% (inactive) in test [9]. This molecule also gave a nuclei count in test [2] of 151%. Besides, the figures for the z-score in test [3] (setting [10]), in [3] (setting [11]) and in [3] (setting [12]) were 0.015, 0.178 and -0.703, respectively. In addition, the fluorescence slope was -0.48 (inactive) in test [5] and 0.00585 (inactive) in test [7]. For the same molecule, the NADPH fluorescence slope in test [6] was -4.4e-05 (inactive). In addition, the outcome in [8] was inactive.

Turning to `CC12CCC(=O)N1c1c(sc3nc(N4CCOCC4)c4c(c13)CCCC4)C(=O)N2` (centres undefined), the cell count in [1] was determined as 363. For the same molecule, the inhibition in test [1] is 1.4% (inactive); in test [2], -105% (inactive); in test [4], 5.42% (inactive); in test [9] it was 26.7% (inactive). The molecule also came in with a nuclei count in test [2] of 122%. For the same molecule, the values for the z-score in [3] (setting [10]), in test [3] (setting [11]) and in [3] (setting [12]) were -0.444, 1.24 and 0.642, respectively. For the same molecule, the fluorescence slope in test [5] is -0.316 (inactive); in [7] it was 0.00445 (inactive). For the same molecule, the NADPH fluorescence slope in test [6] is -5.5e-05 (inactive). The molecule was called inactive in test [8].
